Common to all, as to type: functional
In one test the test system is Escherichia coli. Put plainly: In vitro antibacterial activity against Escherichia coli NIH JC-2. The note with it: Escherichia coli; read-out: MIC. The procedure, abridged: (§1)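 MIC (μg/mL) by 2-fold agar dilution on Sensitivity Test agar, following the Japan Society of Chemotherapy MIC Committee method. Inocula were about 10⁶ cfu/mL. Growth was read after 20 h incubation at 37 °C.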

The subject of the next test is Klebsiella pneumoniae. Put plainly: In vitro antibacterial activity against Klebsiella pneumoniae K-1966. The note with it: Klebsiella pneumoniae; read-out: MIC. The procedure, abridged: as §1
The test system of the next test is Pseudomonas aeruginosa. Put plainly: In vitro antibacterial activity against Pseudomonas aeruginosa E-2. The note with it: Pseudomonas aeruginosa; read-out: MIC. The procedure, abridged: as §1
In the next test the test system is Shigella flexneri. Put plainly: In vitro antibacterial activity against Shigella flexneri 2a EW-10. The note with it: Shigella flexneri; read-out: MIC. In a few lines:
as §1

The subject of the next test is Serratia marcescens. Put plainly: In vitro antibacterial activity against Serratia marcescens IFO 3736. The note with it: Serratia marcescens, IFO 3736; read-out: MIC. In a few lines:
as §1

The test system of another test is Staphylococcus aureus. Put plainly: In vitro antibacterial activity against Staphylococcus aureus 209P JC-1. The note with it: Staphylococcus aureus; read-out: MIC. In a few lines:
as §1

Another test relates to Micrococcus luteus. Put plainly: In vitro antibacterial activity against Micrococcus luteus ATCC 9341. The note with it: Micrococcus luteus, ATCC 9341; read-out: MIC. In a few lines:
as §1

Test [1] is filed under the species Mus musculus. Put plainly: Compound was evaluated for oral efficacy on systemic infections in mice by Escherichia coli KC-14. In a few lines: (§2)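 Male ddY mice (20 ± 2 g), seven per dose group. Challenge was intraperitoneal, 0.5 mL of bacteria suspended in 5% gastric mucin: E. coli KC-14 at 4.3 × 10⁴ cfu/mL or P. aeruginosa E-2 at 2.88 × 10⁵ cfu/mL. Drug was suspended in 0.5% HPC-SL and given orally 2 h (E. coli) or 1 h (P. aeruginosa) after challenge. ED50 was calculated by Probit from 7-day survival.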

The species entered for test [2] is Mus musculus. Put plainly: Compound was evaluated for oral Pseudomonas aeruginosa E-2. The procedure, abridged: as §2

Converted amounts (≈) assume the structure as drawn.

As a reminder, the MIC is the least concentration at which growth counts as inhibited. For `Cl.O.O=C(O)c1c2n(c3cc(N4CCNCC4)c(F)cc3c1=O)CS2`, the MIC in the test with Escherichia coli amounted to 0.1 µg/mL; in the test on Klebsiella pneumoniae, 0.05 µg/mL; in the test on Pseudomonas aeruginosa it was 0.78 µg/mL; in the test on Shigella flexneri, 0.025 µg/mL; with Serratia marcescens it was 0.1 µg/mL; in the test on Staphylococcus aureus, 0.05 µg/mL. Moreover, the MIC in the test on Micrococcus luteus was determined as 25 µg/mL.

Regarding `C=CCN1CCN(c2cc3c(cc2F)c(=O)c(C(=O)O)c2n3C(C)S2)CC1` (stereo not drawn), the MIC came to 0.05 µg/mL (≈ 0.128 µM) in the test on Escherichia coli; 0.05 µg/mL (≈ 0.128 µM) in the test with Klebsiella pneumoniae; 0.78 µg/mL (≈ 2 µM) in the test with Pseudomonas aeruginosa; 0.025 µg/mL (≈ 0.0642 µM) in the test on Shigella flexneri; 0.19 µg/mL (≈ 0.488 µM) in the test with Serratia marcescens; 0.05 µg/mL (≈ 0.128 µM) in the test on Staphylococcus aureus. Moreover, in the test on Micrococcus luteus, the MIC was determined as 1.56 µg/mL (≈ 4.01 µM).

For `CN1CCN(c2cc3c(cc2Cl)c(=O)c(C(=O)O)c2n3CS2)CC1`, the MIC with Escherichia coli was 0.2 µg/mL (≈ 0.547 µM); with Klebsiella pneumoniae, 0.2 µg/mL (≈ 0.547 µM); in the test with Pseudomonas aeruginosa, 1.56 µg/mL (≈ 4.26 µM); in the test with Shigella flexneri it was 0.1 µg/mL (≈ 0.273 µM); in the test on Serratia marcescens, 0.39 µg/mL (≈ 1.07 µM); with Staphylococcus aureus it was 0.2 µg/mL (≈ 0.547 µM). For the same molecule, the MIC in the test on Micrococcus luteus came to 6.25 µg/mL (≈ 17.1 µM).

For the molecule `O=C(O)c1c2n(c3cc(N4CCNCC4)c(F)cc3c1=O)C(c1ccccc1)S2` (stereo not drawn), the MIC worked out at 0.025 µg/mL (≈ 0.0608 µM) with Escherichia coli; 0.025 µg/mL (≈ 0.0608 µM) in the test with Klebsiella pneumoniae; 0.2 µg/mL (≈ 0.486 µM) in the test on Pseudomonas aeruginosa; 0.025 µg/mL (≈ 0.0608 µM) with Shigella flexneri; 0.05 µg/mL (≈ 0.122 µM) with Serratia marcescens; 0.2 µg/mL (≈ 0.486 µM) in the test with Staphylococcus aureus. Moreover, the MIC with Micrococcus luteus was 3.13 µg/mL (≈ 7.61 µM).

As for `CCC1Sc2c(C(=O)O)c(=O)c3cc(F)c(N4CCN(C)CC4)cc3n21` (stereo not drawn), the MIC in the test with Serratia marcescens stood at 0.78 µg/mL (≈ 2.07 µM); with Staphylococcus aureus it was 0.2 µg/mL (≈ 0.53 µM).

Consider `O=C(O)c1c2n(c3cc(N4CCNCC4)c(F)cc3c1=O)C(c1ccc(F)cc1)S2` (stereo not drawn), for which the MIC in the test on Escherichia coli came out at 0.025 µg/mL (≈ 0.0582 µM); in the test with Klebsiella pneumoniae, 0.0125 µg/mL (≈ 0.0291 µM); in the test with Pseudomonas aeruginosa, 0.39 µg/mL (≈ 0.908 µM); with Shigella flexneri it was 0.025 µg/mL (≈ 0.0582 µM); with Serratia marcescens, 0.39 µg/mL (≈ 0.908 µM); with Staphylococcus aureus it was 0.2 µg/mL (≈ 0.466 µM). Further, the MIC in the test with Micrococcus luteus was found to be 1.56 µg/mL (≈ 3.63 µM).

On to `CC1Sc2c(C(=O)O)c(=O)c3cc(F)c(N4CCN(CCO)CC4)cc3n21` (stereo not drawn), for which the MIC was 0.1 µg/mL (≈ 0.254 µM) in the test on Escherichia coli; 0.1 µg/mL (≈ 0.254 µM) in the test on Klebsiella pneumoniae; 1.56 µg/mL (≈ 3.97 µM) with Pseudomonas aeruginosa; 0.05 µg/mL (≈ 0.127 µM) in the test with Shigella flexneri; 0.39 µg/mL (≈ 0.991 µM) in the test on Serratia marcescens; 0.1 µg/mL (≈ 0.254 µM) in the test on Staphylococcus aureus. The MIC with Micrococcus luteus came out at 0.78 µg/mL (≈ 1.98 µM).

Usually ED50 stands for the midpoint of the dose-response relation. A high value points to a need for a large dose. Turning to `CCOC(=O)c1c2n(c3cc(N4CCN(C)CC4)c(F)cc3c1=O)C(c1ccccc1)S2` (stereo not drawn), the ED50 in the test listed under Mus musculus [1] was found to be 0.89 mg/kg; in the test listed under Mus musculus [2], 18.1 mg/kg.

Consider `CC1Sc2c(C(=O)O)c(=O)c3cc(Cl)c(N4CCNCC4)cc3n21` (stereo not drawn), for which the minimal inhibitory concentration (MIC) in the test on Escherichia coli was determined as 0.05 µg/mL (≈ 0.137 µM); in the test on Klebsiella pneumoniae, 0.025 µg/mL (≈ 0.0683 µM); in the test on Pseudomonas aeruginosa, 1.56 µg/mL (≈ 4.26 µM); in the test with Shigella flexneri, 0.0125 µg/mL (≈ 0.0342 µM); in the test with Serratia marcescens, 0.1 µg/mL (≈ 0.273 µM); in the test with Staphylococcus aureus it was 0.1 µg/mL (≈ 0.273 µM). For the same molecule, the MIC in the test with Micrococcus luteus amounted to 1.56 µg/mL (≈ 4.26 µM).

Consider `CN1CCN(c2cc3c(cc2F)c(=O)c(C(=O)O)c2n3C(c3ccc(F)cc3F)S2)CC1` (stereo not drawn), for which the MIC turned out to be 0.39 µg/mL (≈ 0.845 µM) with Escherichia coli; 0.78 µg/mL (≈ 1.69 µM) in the test on Klebsiella pneumoniae; 3.13 µg/mL (≈ 6.78 µM) in the test with Pseudomonas aeruginosa; 0.78 µg/mL (≈ 1.69 µM) with Shigella flexneri; 12.5 µg/mL (≈ 27.1 µM) with Serratia marcescens; 1.56 µg/mL (≈ 3.38 µM) in the test on Staphylococcus aureus. Besides, the MIC in the test on Micrococcus luteus was 6.25 µg/mL (≈ 13.5 µM).

Take `CC1Sc2c(C(=O)O)c(=O)c3cc(F)c(N4CCOCC4)cc3n21` (stereo not drawn): the MIC was 0.1 µg/mL (≈ 0.285 µM) in the test on Escherichia coli; 0.1 µg/mL (≈ 0.285 µM) with Klebsiella pneumoniae; 0.39 µg/mL (≈ 1.11 µM) with Pseudomonas aeruginosa; 0.1 µg/mL (≈ 0.285 µM) with Shigella flexneri; 0.39 µg/mL (≈ 1.11 µM) in the test with Serratia marcescens; 0.1 µg/mL (≈ 0.285 µM) with Staphylococcus aureus. The MIC in the test with Micrococcus luteus was found to be 1.56 µg/mL (≈ 4.45 µM).

Consider `O=C(O)c1c2n(c3cc(N4CCNCC4)c(F)cc3c1=O)C(c1ccccc1F)S2` (stereo not drawn), for which the MIC in the test with Escherichia coli was determined as 0.39 µg/mL (≈ 0.908 µM); in the test on Klebsiella pneumoniae, 0.78 µg/mL (≈ 1.82 µM); with Pseudomonas aeruginosa, 3.13 µg/mL (≈ 7.29 µM); in the test on Shigella flexneri, 0.78 µg/mL (≈ 1.82 µM); in the test on Serratia marcescens, 12.5 µg/mL (≈ 29.1 µM); in the test with Staphylococcus aureus it was 1.56 µg/mL (≈ 3.63 µM). In the test on Micrococcus luteus, the MIC was 12.5 µg/mL (≈ 29.1 µM).

For `CCOC(=O)c1c2n(c3cc(N4CCN(CC(C)=O)CC4)c(F)cc3c1=O)C(C)S2` (stereo not drawn), the ED50 in the test listed under Mus musculus [1] was 0.78 mg/kg; in the test filed under Mus musculus [2], 27 mg/kg.

With `CC1Sc2c(C(=O)O)c(=O)c3cc(F)c(-n4ccnc4)cc3n21` (stereo not drawn), the MIC in the test with Escherichia coli amounted to 0.2 µg/mL (≈ 0.604 µM); in the test on Klebsiella pneumoniae, 0.1 µg/mL (≈ 0.302 µM); in the test on Pseudomonas aeruginosa it was 3.13 µg/mL (≈ 9.45 µM); with Shigella flexneri, 0.1 µg/mL (≈ 0.302 µM); with Serratia marcescens, 0.78 µg/mL (≈ 2.35 µM); in the test with Staphylococcus aureus, 0.39 µg/mL (≈ 1.18 µM). In addition, the MIC with Micrococcus luteus is 6.25 µg/mL (≈ 18.9 µM).

For the origin of these results see ChEMBL document CHEMBL1125554, “Studies on pyridonecarboxylic acids. 1. Synthesis and antibacterial evaluation of 7-substituted-6-halo-4-oxo-4H-[1,3]thiazeto[3,2-a]quinoline-3-carboxylic acids” (J Med Chem, 1992).
